The M2OR odorant receptor database
Residue numbers refer to the chain shown, from its start.

Legend:
Conditions in all cases: stereoisomer not certain
OR2W1 (Homo sapiens) = target: T1, OR2W1 (Homo sapiens) (UniProt Q9Y3N9)
T1 sequence (whole entry): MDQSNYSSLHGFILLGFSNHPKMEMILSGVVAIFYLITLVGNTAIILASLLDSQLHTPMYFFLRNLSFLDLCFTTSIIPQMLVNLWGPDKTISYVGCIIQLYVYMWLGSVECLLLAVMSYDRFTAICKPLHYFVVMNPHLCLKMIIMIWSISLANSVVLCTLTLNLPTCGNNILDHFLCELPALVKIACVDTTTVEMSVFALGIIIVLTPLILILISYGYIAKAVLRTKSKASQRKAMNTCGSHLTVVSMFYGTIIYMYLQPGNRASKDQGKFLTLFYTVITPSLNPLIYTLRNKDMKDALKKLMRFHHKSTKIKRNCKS
Procedure, shortened: (§1)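 Each receptor–molecule pair is labelled responsive or non-responsive (inactive) according to whether the original authors judged the measured signal statistically different from baseline. The data were taken from the main text and supplementary material of published papers and checked for typos and inconsistencies. Assay methods differed by source, with transient luciferase assays in mammalian cell lines being common.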

OR2W1 [1] = test system: T2, OR2W1
T2 sequence (whole entry): T1 sequence (whole entry) with D296N
Procedure, shortened: as §1

OR2W1 [2] = test system: T3, OR2W1; remark: listed apart in the source
T3 sequence (whole entry): T1 sequence (whole entry) with M81V
Procedure, shortened: as §1
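Note: active if original authors judged signal statistically different from baseline.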

Row | Compound | odorant receptor agonist call (OR2W1 (Homo sapiens)) | odorant receptor agonist call (OR2W1 [1]) | odorant receptor agonist call (OR2W1 [2])
1 | CCC=CCCC=O | active | active | active
2 | Cc1cccc(O)c1 | inactive | – | –
3 | CCCCCCC=CC=O | active | active | active
4 | CCc1ncc(C)nc1CC | inactive | – | –
5 | CCCCCCC1CCC(=O)O1 (stereo unspecified) | active | active | active
6 | CCCCCCCC(=O)[O-].[H+] | active | active | inactive
7 | CCOC(=O)C=Cc1ccccc1 | active | active | active
8 | CCC=CCCOC(C)=O | active | active | active
9 | CC1=CCC(C(C)(C)S)CC1 (stereo unspecified) | active | active | inactive
10 | CCCCCCCC(C)=O | active | active | active
11 | CSSCc1ccccc1 | active | active | active
12 | CCCCC=CC=O | active | active | inactive
13 | CCCCC(=O)OCC | active | active | active
14 | CC(S)c1ccccc1 (stereo unspecified) | active | active | active
15 | COCCC(C)(C)S | active | active | inactive
16 | CSCc1ccccc1 | active | active | active
17 | CCc1cccc(O)c1 | active | active | inactive
18 | CC(C)c1ccc(C=O)cc1 | active | active | active
19 | CSSCc1ccco1 | active | active | active
20 | CCOC(=O)CCSC | active | active | active

Row | Compound | odorant receptor agonist call (OR2W1 (Homo sapiens)) | odorant receptor agonist call (OR2W1 [1]) | odorant receptor agonist call (OR2W1 [2])
21 | CCCCC1CCC(=O)O1 (stereo unspecified) | active | active | active
22 | C=CC(=C)CCC=C(C)C | active | active | active
23 | CCOC(=O)C1CCCCC1 | active | active | inactive
24 | SCCc1ccccc1 | active | active | active
25 | C=CC(=O)CCCCC | active | active | active
26 | SCc1cccs1 | active | active | active
27 | CCCCCCOC(C)=O | active | active | active
28 | CCCC(=O)OCC | active | active | active
29 | CCCCCCO | active | active | inactive
30 | COc1ccc(C)cc1O | inactive | active | inactive
31 | c1coc(CSCc2ccco2)c1 | active | active | active
32 | C=Cc1ccc(O)cc1 | active | active | active
33 | CC(=O)c1cnccn1 | active | active | inactive
34 | CCC=CCCC=CC=O | active | active | active
35 | CSCc1ccco1 | active | active | active
36 | C=C1CCC2(C(C)C)CC12 (stereo unspecified) | active | active | inactive
37 | CCCCCc1ccccn1 | active | active | active
38 | CC(=O)OCCC(C)C | active | active | active
39 | CCCCCC=CCCC=O | active | active | inactive
40 | C=C(C)c1ccc(C)cc1 | active | active | active
